In ChEMBL document CHEMBL4396889, “From Inhibition to Degradation: Targeting the Antiapoptotic Protein Myeloid Cell Leukemia 1 (MCL1)” (J Med Chem, 2019):
The source made the active and inactive calls. The calls are words filed in the database; no cut-off is given here.

Experiments:
[1] = biological target: T1, Protein cereblon/Induced myeloid leukemia cell differentiation protein Mcl-1 (Homo sapiens) (UniProt Q07820+Q96SW2); experiment: Protac activity at Cereblon/MCL1 in human OPM2 cells assessed as protein abundance at 500 nM after 48 hrs by immunoblot analysis relative to control; assay type: cell-based
T1 sequence (Q07820 whole entry, looked up, canonical isoform): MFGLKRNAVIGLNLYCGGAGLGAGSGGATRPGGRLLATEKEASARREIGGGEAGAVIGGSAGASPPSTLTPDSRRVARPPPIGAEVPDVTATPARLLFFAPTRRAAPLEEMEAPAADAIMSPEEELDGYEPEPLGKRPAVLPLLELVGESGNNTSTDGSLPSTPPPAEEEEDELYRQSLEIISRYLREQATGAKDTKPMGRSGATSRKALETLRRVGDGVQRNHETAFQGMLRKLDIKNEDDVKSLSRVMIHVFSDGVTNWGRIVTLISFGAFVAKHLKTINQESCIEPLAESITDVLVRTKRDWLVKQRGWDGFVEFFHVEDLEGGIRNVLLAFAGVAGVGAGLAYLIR
T1 sequence (Q96SW2 whole entry, looked up, canonical isoform): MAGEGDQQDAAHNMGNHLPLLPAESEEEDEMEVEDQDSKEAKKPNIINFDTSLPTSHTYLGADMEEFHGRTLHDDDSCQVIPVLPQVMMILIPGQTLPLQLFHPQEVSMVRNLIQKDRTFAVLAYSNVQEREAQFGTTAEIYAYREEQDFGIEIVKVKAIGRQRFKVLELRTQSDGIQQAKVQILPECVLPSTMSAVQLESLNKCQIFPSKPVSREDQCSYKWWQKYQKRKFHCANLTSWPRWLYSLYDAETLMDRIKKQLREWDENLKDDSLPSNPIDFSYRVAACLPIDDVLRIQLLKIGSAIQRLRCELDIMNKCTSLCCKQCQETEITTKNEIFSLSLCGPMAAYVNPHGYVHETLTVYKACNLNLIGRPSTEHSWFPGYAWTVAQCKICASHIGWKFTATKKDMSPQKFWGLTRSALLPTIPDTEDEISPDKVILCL
Method in brief: (§1)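 OPM2 multiple myeloma cells, wild type or CRBN-knockout, were treated for 48 h with degrader or DMSO vehicle. MCL1 long and short isoforms were detected by immunoblot and levels compared with DMSO controls.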

[2] = biological target: T2, Induced myeloid leukemia cell differentiation protein Mcl-1 (Homo sapiens, UniProt Q07820); experiment: Induction of MCL1 long isoform degradation in CRBN-/- human OPM2 cells assessed as protein abundance at 300 nM pre-incubated for 72 hrs followed by cycloheximide addition and measured after 120 mins by immunoblot analysis (reference value: 37%); assay type: cell-based
T2 sequence (Q07820 whole entry, canonical isoform): as the sequence (Q07820 whole entry, looked up, canonical isoform) above
Method in brief: (§2)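 Cycloheximide chase: cells were treated for 72 h with DMSO or degrader, with cycloheximide added for the final 30, 60 or 120 min. OPM2 and MM1.S cells were used, and wild-type OPM2 was compared with OPM2 CRBN-/- at 60 and 120 min. MCL1 was detected by immunoblot.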

[3] = biological target: T1, Protein cereblon/Induced myeloid leukemia cell differentiation protein Mcl-1 (Homo sapiens); experiment: Protac activity at Cereblon/MCL1 long isoform in wild type human OPM2 cells assessed as protein abundance at 50 nM after 48 hrs by immunoblot analysis relative to control; assay type: cell-based; method in brief: as §1
OPM-2 [4] = experiment: Induction of apoptosis in wild type human OPM2 cells assessed as cleaved caspase-3 at 50 nM after 24 hrs in presence of 1% FBS by immunoblot analysis (reference value: 95%); assay type: functional
[5] = biological target: T1, Protein cereblon/Induced myeloid leukemia cell differentiation protein Mcl-1 (Homo sapiens); experiment: Protac activity at Cereblon/MCL1 long isoform in wild type human OPM2 cells at 100 nM after 48 hrs by immunoblot analysis relative to control; assay type: cell-based; method in brief: as §1
[6] = biological target: T1, Protein cereblon/Induced myeloid leukemia cell differentiation protein Mcl-1 (Homo sapiens); experiment: Protac activity at N-terminal His-tagged human MCL1 expressed in Escherichia coli/Cereblon in human OPM2 cell lysate assessed as ternary complex formation at 500 nM incubated for 4 hrs followed by cell lysate addition after overnight incubation by SDS-PAGE/immunoblot analysis
[7] = biological target: T1, Protein cereblon/Induced myeloid leukemia cell differentiation protein Mcl-1 (Homo sapiens); experiment: Protac activity at Cereblon/MCL1 short isoform in human OPM2 cells assessed as MCL1 short isoform abundance at 250 nM after 24 hrs by immunoblot analysis relative to control; assay type: cell-based
[8] = biological target: T1, Protein cereblon/Induced myeloid leukemia cell differentiation protein Mcl-1 (Homo sapiens); experiment: Protac activity at Cereblon/MCL1 short isoform in wild type human OPM2 cells assessed as MCL1 short isoform abundance at 500 nM after 48 hrs by immunoblot analysis relative to control; assay type: cell-based
Method in brief: (§3)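 OPM2 wild-type cells, run alongside the CRBN-/- line, were treated for 48 h with compound or DMSO. The MCL1 long and short isoforms were then measured by immunoblot against the DMSO control.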

[9] = biological target: T2, Induced myeloid leukemia cell differentiation protein Mcl-1; experiment: Binding affinity to His-tagged biotinylated human MCL1 by surface plasmon resonance method
[10] = biological target: T1, Protein cereblon/Induced myeloid leukemia cell differentiation protein Mcl-1 (Homo sapiens); experiment: Protac activity at Cereblon/MCL1 in human OPM2 cells assessed as protein abundance at 1 uM after 48 hrs by immunoblot analysis relative to control; assay type: cell-based; method in brief: as §1
[11] = biological target: T2, Induced myeloid leukemia cell differentiation protein Mcl-1; experiment: Induction of MCL1 short isoform degradation in CRBN-/- human OPM2 cells assessed as protein abundance at 500 nM after 48 hrs by immunoblot analysis relative to control; assay type: cell-based; method in brief: as §1
[12] = biological target: T1, Protein cereblon/Induced myeloid leukemia cell differentiation protein Mcl-1 (Homo sapiens); experiment: Protac activity at Cereblon/MCL1 short isoform in wild type human OPM2 cells assessed as MCL1 short isoform abundance at 100 nM after 48 hrs by immunoblot analysis relative to control; assay type: cell-based; method in brief: as §3
[13] = biological target: T1, Protein cereblon/Induced myeloid leukemia cell differentiation protein Mcl-1 (Homo sapiens); experiment: Protac activity at Cereblon/MCL1 long isoform in human OPM2 cells assessed as MCL1 long isoform abundance at 100 nM after 24 hrs by immunoblot analysis relative to control; assay type: cell-based
[14] = biological target: T1, Protein cereblon/Induced myeloid leukemia cell differentiation protein Mcl-1 (Homo sapiens); experiment: Protac activity at Cereblon/MCL1 in human OPM2 cells assessed as protein abundance at 25 nM after 48 hrs by immunoblot analysis relative to control; assay type: cell-based; method in brief: as §1
[15] = biological target: T2, Induced myeloid leukemia cell differentiation protein Mcl-1; experiment: Induction of MCL1 long isoform degradation in CRBN-/- human OPM2 cells assessed as protein abundance at 300 nM pre-incubated for 72 hrs followed by cycloheximide addition and measured after 60 mins by immunoblot analysis (reference value: 79%); assay type: cell-based; method in brief: as §2
[16] = biological target: T2, Induced myeloid leukemia cell differentiation protein Mcl-1; experiment: Induction of MCL1 long isoform degradation in CRBN-/- human OPM2 cells assessed as protein abundance at 500 nM after 48 hrs by immunoblot analysis relative to control; assay type: cell-based; method in brief: as §1
[17] = biological target: T1, Protein cereblon/Induced myeloid leukemia cell differentiation protein Mcl-1 (Homo sapiens); experiment: Protac activity at Cereblon/MCL1 long isoform in wild type human OPM2 cells assessed as MCL1 long isoform level at 300 nM pre-incubated for 72 hrs followed by cycloheximide addition and measured after 60 mins by immunoblot analysis (reference value: 84%); assay type: cell-based; method in brief: as §2
[18] = biological target: T1, Protein cereblon/Induced myeloid leukemia cell differentiation protein Mcl-1 (Homo sapiens); experiment: Protac activity at Cereblon/MCL1 short isoform in human MM1S cells assessed as MCL1 short isoform level at 300 nM pre-incubated for 72 hrs followed by cycloheximide addition and measured after 60 mins by immunoblot analysis (reference value: 98%); assay type: cell-based
Method in brief: (§4)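 OPM2 or MM1.S cells were treated for 72 h with compound or DMSO. Cycloheximide was added for the final 30, 60 or 120 min. MCL1 was read by immunoblot and compared with DMSO-treated cells as a normal-turnover reference.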

[19] = biological target: T1, Protein cereblon/Induced myeloid leukemia cell differentiation protein Mcl-1 (Homo sapiens); experiment: Protac activity at Cereblon/MCL1 short isoform in human MM1S cells assessed as MCL1 short isoform level at 300 nM pre-incubated for 72 hrs followed by cycloheximide addition and measured after 120 mins by immunoblot analysis (reference value: 80%); assay type: cell-based; method in brief: as §2
[20] = biological target: T1, Protein cereblon/Induced myeloid leukemia cell differentiation protein Mcl-1 (Homo sapiens); experiment: Protac activity at Cereblon/MCL1 short isoform in human OPM2 cells assessed as MCL1 short isoform level at 300 nM pre-incubated for 72 hrs followed by cycloheximide addition and measured after 30 mins by immunoblot analysis (reference value: 100%); assay type: cell-based; method in brief: as §4
[21] = biological target: T2, Induced myeloid leukemia cell differentiation protein Mcl-1; experiment: Induction of MCL1 short isoform degradation in CRBN-/- human OPM2 cells assessed as protein abundance at 300 nM pre-incubated for 72 hrs followed by cycloheximide addition and measured after 60 mins by immunoblot analysis (reference value: 57%); assay type: cell-based; method in brief: as §2
[22] = biological target: T2, Induced myeloid leukemia cell differentiation protein Mcl-1; experiment: Induction of MCL1 long isoform degradation in CRBN-/- human OPM2 cells assessed as protein abundance at 250 nM after 48 hrs by immunoblot analysis relative to control; assay type: cell-based; method in brief: as §1
[23] = biological target: T1, Protein cereblon/Induced myeloid leukemia cell differentiation protein Mcl-1 (Homo sapiens); experiment: Protac activity at Cereblon/MCL1 short isoform in human OPM2 cells assessed as MCL1 short isoform level at 300 nM pre-incubated for 72 hrs followed by cycloheximide addition and measured after 60 mins by immunoblot analysis (reference value: 49%); assay type: cell-based; method in brief: as §4
[24] = biological target: T1, Protein cereblon/Induced myeloid leukemia cell differentiation protein Mcl-1 (Homo sapiens); experiment: Protac activity at Cereblon/MCL1 short isoform in human OPM2 cells assessed as MCL1 short isoform abundance at 500 nM after 24 hrs by immunoblot analysis relative to control; assay type: cell-based
[25] = Half-life in human liver microsome pre-incubated for 10 mins followed by addition of NADPH regenerating system after 5 to 60 mins by LC/MS/MS analysis; assay type: ADME; settings: liver microsomes
OPM-2 [26] = experiment: Induction of apoptosis in wild type human OPM2 cells assessed as cleaved caspase-3 at 100 nM after 24 hrs in presence of 1% FBS by immunoblot analysis (reference value: 91%); assay type: functional
[27] = biological target: T2, Induced myeloid leukemia cell differentiation protein Mcl-1; experiment: Induction of MCL1 short isoform degradation in CRBN-/- human OPM2 cells assessed as protein abundance at 300 nM pre-incubated for 72 hrs followed by cycloheximide addition and measured after 120 mins by immunoblot analysis (reference value: 16%); assay type: cell-based; method in brief: as §2

Activity [1]: 58%
Activity [2]: 39%
Activity [3]: 100%
Activity [5]: 69%
Activity [6]: Active
Activity [7]: 49%
Activity [8]: 20%
Kd [9]: 0.03 µM
Activity [10]: 110%
Activity [11]: 100%
Activity [12]: 53%
Activity [13]: 77%
Activity [14]: 89%
Activity [15]: 78%
Activity [16]: 100%
Activity [17]: 66%
Activity [18]: 31%
Activity [19]: 34%
Activity [20]: 34%
Activity [21]: 64%
Activity [22]: 85%
Activity [23]: 8%
Activity [24]: 22%
half-life [25]: 20.6 min
Activity [27]: 25%
SMILES: Cc1nn(C)c(COc2ccc(N3CCN(S(=O)(=O)N(C)C)CC3)cc2)c1-c1cccc2c(CCCOc3cccc4ccccc34)c(C(=O)O)n(CCN3CCN(C(=O)COc4cccc5c4C(=O)N(C4CCC(=O)NC4=O)C5=O)CC3)c12 (configuration not stated)
Activity (OPM-2 [4]): 85%
Activity (OPM-2 [26]): 143%
